Active and inactive are the calls of the source. The rule behind the calls is not given here.

Assay type in all cases: functional, cell-based
For assay [1], the system named is CUTLL1. Nature of the assay: Effect on CDT1 gene expression in human CUTLL1 cells in absence of 1 uM dexamethasone at 30 uM after 24 hrs by microarray method. A digest of the protocol: (§1)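 CUTLL1 T-ALL cells exposed 24 h to vehicle (DMSO), dexamethasone alone (1 μM), test agent alone (30 μM), or dexamethasone (1 μM) plus test agent (30 μM), in triplicate. Expression profiled by microarray. Leading-edge genes from GSEA were compared between the dexamethasone-plus-agent and dexamethasone-alone groups, using glucocorticoid-regulated gene sets from ALL patients on glucocorticoid therapy.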

Assay [2] concerns CUTLL1. Nature of the assay: Effect on APITD1 gene expression in human CUTLL1 cells in absence of 1 uM dexamethasone at 30 uM after 24 hrs by microarray method. A digest of the protocol: as §1
The test system of assay [3] is CUTLL1. Nature of the assay: Effect on RPS14 gene expression in human CUTLL1 cells in presence of 1 uM dexamethasone at 30 uM after 24 hrs by microarray method. In a few lines: (§2)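 Human CUTLL1 T-ALL cells exposed for 24 h to vehicle (DMSO), dexamethasone alone (1 μM), test compound alone (30 μM), or dexamethasone 1 μM plus compound 30 μM, each in triplicate. Expression profiled by microarray. Glucocorticoid-regulated gene sets from ALL patients on glucocorticoid therapy scored by GSEA. Leading-edge genes compared between the combination and dexamethasone alone.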

In assay [4] the test system is CUTLL1. Nature of the assay: Effect on PCNA gene expression in human CUTLL1 cells in presence of 1 uM dexamethasone at 30 uM after 24 hrs by microarray method. In a few lines: as §2
The test system of assay [5] is CUTLL1. The experiment in a line: Effect on ZWINT gene expression in human CUTLL1 cells in presence of 1 uM dexamethasone at 30 uM after 24 hrs by microarray method. A digest of the protocol:
as §2

Assay [6] concerns CUTLL1. Nature of the assay: Potentiation of dexamethasone-induced cytotoxicity against human CUTLL1 cells with low GR expression levels at 50 uM after 48 hrs by alamar blue assay. In a few lines: (§3)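 Human CUTLL1 T-ALL cells engineered to express high (overexpressed) or low (knockdown) glucocorticoid receptor levels. Exposed to compound alone or with 1 μM dexamethasone. Alamar blue growth inhibition read after 48 h.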
(The colour change of resazurin is a common sign of viable cells or microbes.)

The subject of assay [7] is CUTLL1. Nature of the assay: Effect on CDC45 gene expression in human CUTLL1 cells in presence of 1 uM dexamethasone at 30 uM after 24 hrs by microarray method. In a few lines: as §1
Assay [8] concerns CUTLL1. The experiment in a line: Effect on ATAD2 gene expression in human CUTLL1 cells in presence of 1 uM dexamethasone at 30 uM after 24 hrs by microarray method. A digest of the protocol: as §1
The subject of assay [9] is CUTLL1. The experiment in a line: Growth inhibition of human CUTLL1 cells at 12.5 to 50 uM in presence of 1 uM dexamethasone and 1 uM […] and glucocorticoid receptor antagonist RU486 after 48 hrs by alamar blue assay. A digest of the protocol: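 CUTLL1 cells treated for 48 h with compound, with or without dexamethasone 1 μM and RU486 1 μM. Growth inhibition read out by alamar blue.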

Assay [10] relates to CUTLL1. The experiment in a line: Effect on SOCS1 gene expression in human CUTLL1 cells in absence of 1 uM dexamethasone at 30 uM after 24 hrs by microarray method. A digest of the protocol:
as §2

The subject of assay [11] is CUTLL1. The experiment in a line: Effect on APITD1 gene expression in human CUTLL1 cells in presence of 1 uM dexamethasone at 30 uM after 24 hrs by microarray method. A digest of the protocol:
as §1

For assay [12], the system named is CUTLL1. Nature of the assay: Increase in GR expression in human CUTLL1 cells at 25 to 50 uM in presence of 1 uM dexamethasone and 1 uM […] and glucocorticoid receptor antagonist RU486 after 24 hrs by RT-qPCR method. A digest of the protocol: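 CUTLL1 cells exposed to compound (25 or 50 μM) alone, with 1 μM dexamethasone, or with dexamethasone plus 1 μM RU486, for 6 or 24 h. GR measured as protein by Western blot and as transcript by RT-qPCR.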

The test system of assay [13] is CUTLL1. The experiment in a line: Effect on FEN1 gene expression in human CUTLL1 cells in absence of 1 uM dexamethasone at 30 uM after 24 hrs by microarray method. In a few lines:
as §1

Assay [14] has as its system CUTLL1. Nature of the assay: Growth inhibition of human CUTLL1 cells with high GR expression levels at 50 uM after 48 hrs by alamar blue assay. A digest of the protocol: as §3
Assay [15] can be described thus: Growth inhibition of human CUTLL1 cells in absence of 1 uM dexamethasone after 48 hrs by alamar blue assay. To be noted: CUTLL1, 48 h. A digest of the protocol: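 CUTLL1 cells given compound alone or with dexamethasone 1 μM. Growth inhibition measured by alamar blue after 48 h.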
Assay [16] concerns CUTLL1. The experiment in a line: Effect on E2F7 gene expression in human CUTLL1 cells in absence of 1 uM dexamethasone at 30 uM after 24 hrs by microarray method. A digest of the protocol:
as §1

One may read the EC50 as the concentration giving half of the maximal effect. Consider `Nc1ncc(-c2ccncc2)c(C2CC2)n1`, for which the outcome in [1], in assay [2], in assay [10], in assay [12], in [13] and in [16] was inactive. In addition, the result in [3], in [4], in assay [5], in assay [6], in assay [7] and in [8] was Active. In assay [11], the outcome was Active. In addition, the “growth inhibition (GI)” value in assay [9] and in assay [14] was “inactive” throughout. Further, in assay [15], the EC50 was at least 100 µM.

Values taken from ChEMBL document CHEMBL3351896, “Small Molecule that Reverses Dexamethasone Resistance in T-cell Acute Lymphoblastic Leukemia (T-ALL)” (ACS Med Chem Lett, 2014).
